Screening results: PubChem, Johns Hopkins Ion Channel Center
An excerpt weighted towards active compounds, which were near 3.5% of everything screened.
MrgX1 antag: antagonists of human MrgX1 receptor, primary screen, HEK293 cells, Fluo-4 calcium flux. Mas-related G-protein coupled receptor member X1 (Homo sapiens), Q96LB2. BAM8-22 antagonism; hits give low values. B-score at 10 µM. 310,000 compounds, 1.3% hits. AID 588676, 2011;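 active means calcium-response B-score plate-corrected more than 3 library SD below zero, starting fluorescence within 5 deviations, no agonist response on first addition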;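 further: peak minus trough fluorescence over baseline after final BAM8-22 challenge near maximal dose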
Target sequence (Q96LB2 whole entry, looked up): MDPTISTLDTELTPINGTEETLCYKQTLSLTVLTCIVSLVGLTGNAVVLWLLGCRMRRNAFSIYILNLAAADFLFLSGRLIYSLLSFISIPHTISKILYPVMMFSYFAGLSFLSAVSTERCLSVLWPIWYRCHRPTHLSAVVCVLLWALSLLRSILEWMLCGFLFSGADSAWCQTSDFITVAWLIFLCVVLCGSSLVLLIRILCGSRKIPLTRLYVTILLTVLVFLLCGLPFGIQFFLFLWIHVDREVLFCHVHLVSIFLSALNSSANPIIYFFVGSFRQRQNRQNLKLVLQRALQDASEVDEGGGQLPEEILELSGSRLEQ
RGS4 act: RGS4 potentiators or activators, primary screen, cell-based, HEK293 M3R inducible RGS4, calcium flux; carbachol calcium flux Fluo4; hits give low values; 310,000 compounds, 0.92% hits; B-score at 10 µM; AID 463111, 2010;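 active means B-score of the integrated calcium signal more than 4 SD below the library mean, with starting fluorescence not abnormally high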;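 further: negative B-score means reduced calcium response which marks RGS4 activation or potentiation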
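Test system: HEK293 cells with stable M3R and inducible RGS4; also added: carbachol at ECmax as muscarinic agonist stimulus; schedule: dye loading 30 min 37 °C, buffer rest 30 min RT; technique: kinetic calcium fluorescence imaging with Fluo4-AM dye, 2 µM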
RGS4 block: RGS4 inhibitors, primary screen, cell-based, HEK293 M3R inducible RGS4, calcium flux | Regulator of G-protein signaling 4 (Homo sapiens), P49798 | AID 463165, 2010 | Fluo-4 calcium flux; hits give high values; triggered by carbachol at its EC20 | 310,000 compounds, 0.45% hits | B-score at 10 µM;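 active means B-score, a plate-corrected calcium signal, over three deviations above library mean, with baseline fluorescence within five deviations of library mean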;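 further: RGS4 expression induced by doxycycline in cells with stable M3 receptor; B-score is computed from the integrated fluorescence ratio over baseline after carbachol; higher B-score means a larger calcium signal and so more RGS4 inhibition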
Target sequence (P49798 whole entry, looked up): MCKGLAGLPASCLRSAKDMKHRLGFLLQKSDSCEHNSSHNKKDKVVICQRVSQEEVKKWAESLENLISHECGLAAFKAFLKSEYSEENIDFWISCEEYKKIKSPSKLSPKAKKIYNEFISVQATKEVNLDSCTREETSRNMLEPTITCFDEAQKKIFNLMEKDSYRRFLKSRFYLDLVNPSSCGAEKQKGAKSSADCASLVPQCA
MrgX1 agonist: agonists of human MrgX1 receptor, primary screen, HEK293 cells, Fluo-4 calcium flux | Mas-related G-protein coupled receptor member X1 (Homo sapiens), Q96LB2 | Fluo-4 calcium fluorescence, agonist mode; hits give high values | B-score at 10 µM | 310,000 compounds, 0.44% hits;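 active means calcium response B-score plate-corrected fluorescence ratio at least 3 library SD, with starting fluorescence B-score inside 5 SD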
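Assay system: stable human MrgX1 HEK293 cell line. Quantity: 15,000 cells per well. Schedule: cells plated overnight, dye loaded 0.5 h 37 °C, 0.5 h room temperature. Detection: Fluo-4 NW calcium-flux fluorescence, kinetic read. Read-out basis: peak-minus-minimum fluorescence over baseline, converted to B scores. Control set: positive and negative control wells on each plate.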
MrgX1 PAM: positive allosteric modulators of MrgX1, primary screen, HEK293 cells, Fluo-4 calcium flux; AID 588675, 2011; 310,000 compounds, 0.63% hits; FDSS; hits give high values; B-score at 10 µM; Mas-related G-protein coupled receptor member X1 (Homo sapiens), Q96LB2;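 active means plate-corrected calcium response at least 3 library SD above typical, normal starting fluorescence, not activating the receptor alone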;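 further: compound read alongside a low EC10 to EC30 dose of BAM8-22 agonist; peak minus trough fluorescence over baseline measured at the second addition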
MrgX1 PAM conf: MrgX1 positive allosteric modulators, duplicate retest, confirmation, HEK293 cells, Fluo-4 calcium flux; shares compounds with MrgX1 PAM; Fluo-4 calcium fluorescence, FDSS; activation (ratio percentage), % at 10 µM; 1,200 compounds, 13% hits; AID 602413, 2012;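 active means ratio at least 3 SD above the weak peptide control, stable starting fluorescence, no direct agonism earlier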;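 further: compound followed by low BAM8-22 agonist challenge near EC20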
MrgX1 ant reconf: MrgX1 receptor antagonists, duplicate retest, confirmation, HEK293 cells, Fluo-4 calcium flux; BAM8-22 calcium flux; hits give low values; remaining BAM8-22 calcium response % of control (hits give low values), % at 10 µM; AID 602420, 2012; shares compounds with MrgX1 antag; 2,300 compounds, 19% hits;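 active means remaining agonist calcium response no higher than 100% minus 3 SD of agonist-only control wells, with starting fluorescence near control levels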;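 further: agonist BAM8-22 given at a near maximal EC90 to ECmax level; peak minus minimum fluorescence divided by baseline after agonist addition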
HEK293 Ca flux: nonspecific calcium signal in parental HEK293, confirmation, counter-screen for MrgX1 antagonist project, parental HEK293 cells, Fluo-4 calcium flux; AID 624111, 2012; shares compounds with MrgX1 antag; 4,000 compounds, 2% hits; fluorescence ratio F(max-min)/F0 at 10 µM; Fluo-4 calcium fluorescence, FDSS;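 active means duplicate-averaged calcium fluorescence ratio at least three times the standard deviation of buffer wells, a nonspecific response in parental cells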
HEK293 Ca counter: calcium response in parental HEK293 cells, primary screen, counter-screen for MrgX1 allosteric activator project, cell-based, Fluo-4 calcium flux, duplicate | shares compounds with MrgX1 antag | Fluo-4 fluorescence ratio; hits give high values | fluorescence ratio F(max-min)/F0 at 10 µM | 4,000 compounds, 0.4% hits | AID 624114, 2012;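 active means calcium fluorescence ratio, averaged over duplicates, at least 3 SD of the buffer-well ratio, meaning a nonspecific response in receptor-free cells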;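 further: untransfected parental HEK293 lacking MrgX1 used as counterscreen for MrgX1 allosteric activators; fluorescence change taken during the second addition on a kinetic imager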
HEK293 Ca cntr2: calcium response in parental HEK293 cells, primary screen, counter-screen for MrgX1 agonist project, cell-based, Fluo-4 calcium flux, duplicate, agonist mode; shares compounds with MrgX1 antag; Fluo-4 calcium fluorescence (FDSS); hits give high values; fluorescence ratio F(max-min)/F0 at 10 µM; 4,000 compounds, 8.7% hits;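 active means calcium fluorescence ratio at least three times the spread of buffer wells, meaning a non-specific response in parental cells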
Hits are given with their value; – = inactive; · = no result given.

SMILES	MrgX1 antag	RGS4 act	RGS4 block	MrgX1 agonist	MrgX1 PAM	MrgX1 PAM conf	HEK293 Ca flux	HEK293 Ca counter	HEK293 Ca cntr2	others
COC(=O)c1ccc(CSc2nnc(SCc3ccc(C(=O)OC)o3)s2)o1	–	–	–	–	–	·	·	·	·
O=C1CC(NCc2ccc(F)cc2)C(=O)N1c1ccccc1 (centres undefined)	–	–	–	–	8.1	–	–	–	–
Cc1cccc(S(=O)(=O)N2CCC(CO)(Cc3ccccc3)CC2)c1	–	–	–	–	–	·	·	·	·
CC(=O)c1ccc(S(=O)(=O)Nc2ccc(C(=O)NCC(c3cccs3)N3CCOCC3)cc2)cc1 (centres undefined)	–	–	–	–	–	·	·	·	·
O=C(c1ccc(F)cc1)n1c(NCc2ccccc2)n[nH]c1=S	–	–	–	–	7.3	–	–	–	–
C=C(C)COc1ccc(-c2nc(N)ncc2Oc2ccccc2OC)c(O)c1	–	·	·	–	–	·	·	·	·
COC(=O)c1cc(Sc2c(Cl)cccc2Cl)ccn1	–	–	–	–	46.3	19.8%	–	–	–
Cc1cc(/C=C2\Cc3ccccc3C2=O)c(C)n1-c1ccccc1	–	–	–	–	25.5	–	–	–	–
COc1ccc(-c2nn(-c3ccccc3)cc2N)cc1	–	–	–	–	–	·	·	·	·
O=[N+]([O-])c1ccc(N2CCSCC2)cc1	–	–	–	–	–	·	·	·	·
CC(C)(C)NC(=O)CSc1nc(-c2ccc(F)cc2)cs1	–	–	–	–	9.4	–	–	–	–
CCOC(=O)CNc1c(N2CCN(c3ccccn3)CC2)c(=O)c1=O	-6.5	–	–	–	–	·	–	–	–	MrgX1 ant reconf=–
COc1ccc(-c2csc(=NCCO)n2-c2ccccc2)cc1	-5.76	–	–	–	8.75	19.9%	–	–	–	MrgX1 ant reconf=–
Cc1ccc(Sc2ncccc2C(=O)N(C)Cc2cccs2)c(C)c1	–	–	–	–	24.7	–	–	–	–
CCCN(c1ccc(C(=O)OC)cc1)S(=O)(=O)c1ccccc1	–	–	–	–	9.8	–	–	–	–
O=C(c1cnn2c(C(F)(F)F)cc(-c3ccccc3)nc12)N1CCCCC1c1cccnc1 (centres undefined)	–	–	–	–	–	·	·	·	·
O=C(CCc1ccccc1)NNC(=O)c1ccc(Cl)cc1	–	–	–	–	–	·	·	·	·
Cc1ccccc1-n1ncc2c1CC(C)(C)CC2NC(=O)c1snnc1C (centres undefined)	–	–	–	–	10.4	7.8%	–	–	–
CCOC(=O)c1sc(NS(=O)(=O)c2ccccc2Cl)nc1C	–	–	–	–	11.5	–	–	–	–
CC1CCCC(NC(=O)CN2C(=O)c3cccnc3Oc3ccc(Cl)cc32)C1C (centres undefined)	–	–	–	–	11	–	–	–	78
CC(=O)Nc1cccc(OCc2ccc(S(=O)(=O)Cc3ccccc3)cc2)c1	–	–	–	–	–	·	·	·	·
CCN1CCN(C(=O)c2ccc(Sc3ccccc3Cl)c([N+](=O)[O-])c2)CC1	–	–	–	–	–	·	·	·	·
CCOC(=O)c1c(-c2ccc(F)cc2)csc1NC(=O)C1CCCO1 (centres undefined)	–	–	–	–	11	–	–	–	–
COc1ccccc1NC(=O)c1sc2nc(N3CCOCC3)c3c(c2c1N)CCCC3	–	–	–	–	–	·	·	·	·
Fc1ccc(-c2csc(NC3=NCCC3)n2)cc1	–	–	–	–	12	–	–	–	–
SMILES	MrgX1 antag	RGS4 act	RGS4 block	MrgX1 agonist	MrgX1 PAM	MrgX1 PAM conf	HEK293 Ca flux	HEK293 Ca counter	HEK293 Ca cntr2	others
CC(CCc1ccc(O)cc1)NC1c2ccccc2-c2ccccc21 (centres undefined)	–	–	–	–	7.1	–	–	–	–
CCOC(=O)C1=C(CC)Nc2ccccc2N/C1=N\S(=O)(=O)c1cc(Br)ccc1Br	·	–	–	·	·	·	·	·	·
COCCNC(=O)C1CC2Cn3c(nc4cc(C)c(C)cc43)C2N1C (centres undefined)	–	–	–	–	–	·	·	·	·
Fc1cccc2sc(Nc3nnc(-c4ccco4)o3)nc12	–	–	–	–	12	–	–	–	–
COc1cc(-c2noc(C)c2-c2ccc(N(C)C)nc2)cc(OC)c1OC	-5	–	–	–	7.72	–	–	–	–	MrgX1 ant reconf=–
S=C(Nc1ccccc1)Nc1ccc(Br)cc1	-7.3	–	–	–	–	·	–	–	–	MrgX1 ant reconf=69%
Cc1ccc(-n2c(CCc3ccccc3)n[nH]c2=S)cc1C	–	–	–	–	6.5	–	–	–	–
Cc1ccccc1CSCC(=O)Nc1ccccc1F	–	–	–	–	–	·	·	·	·
COc1cc(/C=C2\SC(N3CCc4ccccc4C3)=NC2=O)cc(OC)c1OC	–	–	–	–	–	·	·	·	·
CC(/C=C/c1ccccc1)NC(N)=O (centres undefined)	-5.8	–	–	–	–	·	–	–	–	MrgX1 ant reconf=–
CC(C(=O)NC1CCCC1)N(C(=O)c1ccc(-c2ccccc2)[nH]1)c1ccccc1F (centres undefined)	–	–	–	–	–	·	·	·	·
Cc1c(N2C(=O)CSC2c2ccc([N+](=O)[O-])cc2)c(=O)n(-c2ccccc2)n1C (centres undefined)	–	–	–	–	–	·	·	·	·
CC(C)(C)C(=O)CSc1nnc(Nc2ccccc2)s1	–	–	–	–	–	·	·	·	·
Cc1ccc(C)c(NC(=O)C2CCN(S(=O)(=O)c3ccc4c(c3)NC(=O)CO4)CC2)c1	–	–	–	–	–	·	·	·	·
CCc1c(C)nc(SCC(=O)c2ccc(C)c(C)c2)[nH]c1=O	-7	–	–	–	–	·	–	–	–	MrgX1 ant reconf=–
